Hits are enriched below; roughly 7.2% of the tested compounds scored in any of these assays.
PostGolgi ctrl: yeast control strain growth, post-Golgi counter-screen | efflux-deficient yeast background strain, growth absorbance A615, 16 h | inhibition, % at 10 µM | actives 5% (n = 98,000) | AID 738
Ecoli WT expand: growth inhibitors of E. coli BW25113 wild type; OD600 absorbance; growth inhibition, % at 100 µM; actives 0.15% (n = 98,000); AID 710;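 active = growth inhibition above about 50% at one test dose, limit read from the data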;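 also: growth measured after 20 h incubation at 37 °C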
PLAP act: activators of human placental alkaline phosphatase | P05187 | purified PLAP enzyme, luminescent substrate read-out; hits give high values | activation fold at 20 µM | actives 1.2% (n = 96,000) | AID 696; in the data active = activation fold above about 2
Target sequence (P05187 whole entry, looked up): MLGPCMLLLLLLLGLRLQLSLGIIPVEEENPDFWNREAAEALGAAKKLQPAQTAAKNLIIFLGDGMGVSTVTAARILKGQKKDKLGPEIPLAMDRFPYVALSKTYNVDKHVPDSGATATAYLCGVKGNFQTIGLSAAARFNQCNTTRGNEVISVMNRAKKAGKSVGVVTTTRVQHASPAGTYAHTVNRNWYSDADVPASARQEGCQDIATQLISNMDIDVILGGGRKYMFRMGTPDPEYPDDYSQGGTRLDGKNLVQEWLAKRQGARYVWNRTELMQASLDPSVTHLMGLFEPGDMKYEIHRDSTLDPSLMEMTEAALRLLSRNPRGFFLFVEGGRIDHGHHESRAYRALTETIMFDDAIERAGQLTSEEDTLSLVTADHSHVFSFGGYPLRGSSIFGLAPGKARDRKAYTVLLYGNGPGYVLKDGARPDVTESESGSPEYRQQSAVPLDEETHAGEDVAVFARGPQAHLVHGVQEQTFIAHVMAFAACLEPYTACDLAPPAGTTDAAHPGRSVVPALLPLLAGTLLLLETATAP
PostGolgi yeast: growth inhibition of a yeast mutant, post-Golgi transport screen; post-Golgi transport phenotypic cell assay; inhibition, % at 10 µM; actives 0.9% (n = 98,000); AID 739;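 also: yeast cells grown in 1536-well plates; yeast grown about 18 h at 30C before absorbance read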
Ecoli tolC: blocks growth of E. coli BW25113 tolC mutant; OD615; growth inhibition, % at 10 µM (by protocol); actives 2.2% (n = 65,000);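 active = growth inhibition at or above a cutoff equal to the mean over every tested compound plus 3 SD, cut at about 60% in these data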;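 also: growth measured after 20 h incubation at 37 °C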
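signal = optical density read at 615 nm | test system = E. coli ΔtolC::kan strain BW25113 | timing = 20 h compound exposure of bacteria at 37 °C | buffer or medium = LB medium plus 50 µg/mL kanamycin | compound dosing = 10 µM final, single dose | evaluation = % inhibition of E. coli growth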
Of the large screens only hits and unclear results are named; the others gave an inactive call. Rule as the data show it, unless noted: active = inhibition above about 30%; inactive = the rest.

COc1ccc(C2=NN3C(C2)c2ccccc2OC32C(=O)N(C)c3ccccc32)cc1 (stereo not drawn)	PostGolgi ctrl 30.1 (no result: Ecoli tolC)
OCCN(CCO)c1nc(N2CCCCC2)c2nc(N(CCO)CCO)nc(N3CCCCC3)c2n1	Ecoli tolC 100 (no result: PostGolgi ctrl, Ecoli WT expand, PLAP act, PostGolgi yeast)
O=C(Nc1c(-c2ccccc2)nc2sccn12)c1ccccc1	none
CNC(=S)NNC(=O)Cc1ccc(OC)c(OC)c1	PLAP act 2.1 (no result: Ecoli tolC)
COc1cccc(CNC(=O)C23CN(Cc4ccccc4)CC2C(c2ccc([N+](=O)[O-])cc2)=NO3)c1 (stereo not drawn)	PostGolgi ctrl 33.2 (no result: Ecoli tolC)
O=C1CSC(c2cn(-c3ccccc3)nc2-c2ccccc2)N1Cc1ccco1 (stereo not drawn)	PostGolgi ctrl 53.3
CCn1c(NC(=O)c2ccc(COc3ccc(C)cc3[N+](=O)[O-])o2)nc2ccccc21	none (no result: Ecoli tolC)
O=C(COc1ccccc1)Nc1nnc(-c2ccccc2)o1	none
COc1ccccc1C(=O)Nc1nnc(-c2ccc(F)cc2)o1	none
Cc1cc(N2CCN(c3ccccc3)CC2)nc(NCc2ccccc2)n1	PostGolgi ctrl 47
Cc1ccccc1Nc1nnc(SCc2cc([N+](=O)[O-])cc3c2OCOC3)s1	PLAP act 2 (no result: Ecoli tolC)
COc1ccc(N2CCN(CC(O)COc3ccc4c(c3)CCC4)CC2)cc1 (stereo not drawn)	PostGolgi ctrl 38, PLAP act 2 (no result: Ecoli tolC)
Cc1cc(C)c2c(n1)sc1c(=O)n(Cc3ccccc3Cl)nnc12	PostGolgi ctrl 40 (no result: Ecoli tolC)
Cc1ccc(-c2noc(CN(C(=O)Cc3ccccc3)C(C)C)n2)cc1	none (no result: Ecoli tolC)
CCOC(=O)c1nn(-c2ccc(OC)cc2)c(=O)c2c(NC(=O)c3ccco3)scc12	none (no result: PostGolgi ctrl, Ecoli WT expand, PLAP act, PostGolgi yeast)
Cc1c(Nc2cc(N3CCCCCC3)c3nonc3c2[N+](=O)[O-])c(=O)n(-c2ccccc2)n1C	none (no result: Ecoli tolC)
COc1ccc(-n2c(=O)c3ccccc3n(CC(=O)NC3CCCC3)c2=O)cc1	PostGolgi ctrl 37.0
Cc1ccc(-n2c(SCc3ccc(C#N)cc3)nnc2-c2ccccn2)cc1	none
COc1ccc(-c2noc(C)c2-c2ccc3ccccc3n2)c(O)c1	PostGolgi ctrl 49, Ecoli tolC 96
N#CC(C(=O)c1ccco1)c1ccccn1 (stereo not drawn)	none
O=C(COc1ccccc1)Nc1nnc(-c2ccc(Cl)s2)o1	Ecoli WT expand 55.0, Ecoli tolC 95.8
Cc1c(CN(C)C)c2c(n1Cc1ccccc1)C(=O)c1ccccc1-2	none (no result: Ecoli tolC)
Cc1cc(C)c(S(=O)(=O)N2CCCCC2)c(C)c1N(C)S(=O)(=O)c1ccccc1	none (no result: Ecoli tolC)
Cc1scc(C(=O)Nn2cnnc2)c1-c1ccccc1	PostGolgi ctrl 32.7
O=C(NCc1ccc(F)cc1)c1cc2n(n1)C(C(F)(F)F)CC(C1CC1)N2 (stereo not drawn)	none
CN(CCO)c1c2c(nc3cc(-c4cccc(F)c4)nn13)CCCC2	PostGolgi ctrl 47.1 (no result: Ecoli tolC)
O=C(O)c1sccc1SCc1ccc(Cl)cc1Cl	none (no result: Ecoli tolC)
O=C(COC(=O)CCC(=O)c1cccs1)Nc1ccc(S(=O)(=O)N2CCOCC2)cc1	PostGolgi ctrl 41
CCOC(=O)C1=C(CNCc2ccccc2Cl)NC(=O)NC1c1ccc2c(c1)OCO2 (stereo not drawn)	PostGolgi ctrl 39
CCCn1c2ccccc2c2nnc(SCC(=O)OC)nc21	none
CCc1ccccc1NS(=O)(=O)c1ccc2[nH]cc(C(=O)NCC3CCCO3)c(=O)c2c1 (stereo not drawn)	PostGolgi ctrl 41.5 (no result: PLAP act)
CN1CCN(c2nc(-c3cccnc3)nc3ccccc23)CC1	none
Cc1cc(C)c2[nH]c(=O)c(C(c3nnnn3Cc3ccc4c(c3)OCO4)N3CCC(C)CC3)cc2c1 (stereo not drawn)	PostGolgi ctrl 33 (no result: PLAP act)
CCOC(=O)c1sc2ncn(/N=C/c3cccnc3)c(=O)c2c1C	PLAP act 2.1 (no result: Ecoli tolC)
OC(COc1ccc2ccccc2c1Br)Cn1ccnc1 (stereo not drawn)	Ecoli tolC 98.7
O=C(c1ccccc1F)N(Cc1ccc2c(c1)OCO2)Cc1cc2cc3c(cc2n2nnnc12)OCO3	none (no result: Ecoli tolC)
CCOC(=O)C1=C(C)N(CC(C)C)C(=O)/C1=C\c1ccc(OCC(=O)Nc2ccccc2)cc1	none (no result: Ecoli tolC)
O=C(CN(Cc1ccccc1)C(=O)c1ccco1)NCc1ccc(F)cc1	none
Cc1nn(-c2ccccc2)c(C)c1/C=N\N1CCN(c2ccc(Cl)cc2)CC1	PostGolgi ctrl 47, PostGolgi yeast 66 (no result: Ecoli tolC)
CCN1CCN(Cc2ccccc2NC(=O)Nc2ccc(C)cc2)CC1	PostGolgi ctrl 34.9
C=CCNc1ncnc2c1[nH]c1ccc(Cl)cc12	Ecoli WT expand 73 (no result: Ecoli tolC)
CC1=C(C(=O)OC2CCCCCCC2)C(c2cccc(O)c2)NC(=O)N1 (stereo not drawn)	Ecoli tolC 65
Cc1nc(-c2cccc(S(=O)(=O)N3CCC(C)CC3)c2)cs1	PostGolgi ctrl 37.6 (no result: Ecoli tolC)
COc1ccc(-c2nnn(CC(=O)N(Cc3ccccc3Cl)C(C(=O)NCC3CCCO3)c3ccco3)n2)cc1OC (stereo not drawn)	PLAP act 2 (no result: Ecoli tolC)
CC1(C)NC(=O)N(CCCCOc2ccc3ccccc3c2Cl)C1=O	PostGolgi ctrl 41 (no result: Ecoli tolC)
c1ccc(-c2noc(-c3cccc4ccccc34)n2)cc1	Ecoli tolC 70.4
COc1cc(Cl)c(S(=O)(=O)NCc2cccnc2)cc1Cl	none
CC(=O)N1CCc2cc(S(=O)(=O)NCCN3CCC(C)CC3)ccc21	none
O=C(Nc1nc2ccccc2[nH]1)C1CCCO1 (stereo not drawn)	PLAP act 2.5
C(=N\N1CCN(C2c3ccccc3-c3ccccc32)CC1)/c1cccnc1	none (no result: Ecoli tolC)
Cc1cc(C)c2c(c1)/C(=C/C(=O)c1ccc(Br)s1)C(=O)N2	PostGolgi ctrl 71, PostGolgi yeast 103 (no result: Ecoli tolC)
CCOC(=O)c1c(NC(=O)Cn2nnc(-c3ccc(Cl)cc3)n2)sc(CC)c1C	none (no result: Ecoli tolC)
CCOC(=O)c1nnn(-c2nonc2N)c1CSc1ccccc1	none (no result: Ecoli tolC)
CCCOc1ccc(OCCOCCN2CCc3ccccc3C2)cc1	none (no result: Ecoli tolC)
Fc1ccc(NC(=S)Nc2ccc(F)c(Cl)c2)cc1Cl	PostGolgi ctrl 65.2, Ecoli WT expand 89.0, PostGolgi yeast 72.2 (no result: Ecoli tolC)
O=C(NC12CC3CC(CC(C3)C1)C2)c1ccc(COc2ccc(Cl)cc2[N+](=O)[O-])o1	PostGolgi ctrl 50.8 (no result: Ecoli tolC)
c1ccc(CCn2c(C3CC3)nc3ccccc32)cc1	none (no result: Ecoli tolC)
CCOC(=O)Cn1nnc2c(sc3nc4c(c(-c5ccccc5)c32)CCC4)c1=O	PostGolgi ctrl 32 (no result: Ecoli tolC)
COc1cccc(-c2nnc3sc(-c4ccc(C)cc4)nn23)c1	none
O=C(NCCCn1ccnc1)c1cn(-c2ccccc2)nc1-c1ccc(F)cc1	PLAP act 2.3
CCOC(=O)c1nnn(-c2nonc2N)c1CSc1ccc(C)cc1	PostGolgi ctrl 33
O=C(c1ccco1)N1CCN(CC(O)COc2ccc3oc4ccccc4c3c2)CC1 (stereo not drawn)	none
COc1ccc(CNC(=O)C2CC(=O)N(c3ccc(OCC(=O)N4C(C)CCCC4C)cc3)C2)cc1 (stereo not drawn)	none
Oc1ccc(/C=N/Nc2cc(N3CCCC3)nc(N3CCCC3)n2)cc1	PostGolgi ctrl 31 (no result: Ecoli tolC)
CCCn1c2ccccc2c2nnc(SCC(=O)OCC)nc21	PostGolgi ctrl 39

Screens: PubChem, several laboratories
